Measurements as given in ChEMBL document CHEMBL1137375, “Design, synthesis, and biological evaluation of new 1,8-naphthyridin-4(1H)-on-3-carboxamide and quinolin-4(1H)-on-3-carboxamide derivatives as CB2 selective agonists” (J Med Chem, 2006).
Active and inactive are the calls of the source. The calls are words filed in the database; no cut-off is given here.

How the values were obtained:
Cannabinoid receptor 1 [1] = target: T1, Cannabinoid receptor 1 (Mus musculus, UniProt P47746); assay: Displacement of [3H]CP-55940 from CB1 receptor in DBA/J2 mouse brain; format: tissue-based
T1 sequence (P47746 whole entry): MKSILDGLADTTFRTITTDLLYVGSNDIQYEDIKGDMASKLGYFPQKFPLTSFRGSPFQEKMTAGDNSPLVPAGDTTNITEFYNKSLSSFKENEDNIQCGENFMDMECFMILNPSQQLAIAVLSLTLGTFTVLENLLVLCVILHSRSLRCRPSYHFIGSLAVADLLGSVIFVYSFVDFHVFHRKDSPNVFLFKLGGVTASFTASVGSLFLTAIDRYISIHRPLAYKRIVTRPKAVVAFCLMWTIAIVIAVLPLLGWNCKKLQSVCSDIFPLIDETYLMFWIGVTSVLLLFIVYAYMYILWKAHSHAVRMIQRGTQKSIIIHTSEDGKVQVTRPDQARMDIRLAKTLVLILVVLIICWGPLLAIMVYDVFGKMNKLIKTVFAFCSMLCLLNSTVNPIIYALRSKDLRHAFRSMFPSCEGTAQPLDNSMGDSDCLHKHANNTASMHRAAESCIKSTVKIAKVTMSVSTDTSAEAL

Cannabinoid receptor 2 = Cannabinoid receptor 2 (Mus musculus, UniProt P47936); assay: Displacement of [3H]CP-55940 from CB2 receptor in DBA/J2 mouse spleen
Chain of Cannabinoid receptor 2 (P47936 whole entry): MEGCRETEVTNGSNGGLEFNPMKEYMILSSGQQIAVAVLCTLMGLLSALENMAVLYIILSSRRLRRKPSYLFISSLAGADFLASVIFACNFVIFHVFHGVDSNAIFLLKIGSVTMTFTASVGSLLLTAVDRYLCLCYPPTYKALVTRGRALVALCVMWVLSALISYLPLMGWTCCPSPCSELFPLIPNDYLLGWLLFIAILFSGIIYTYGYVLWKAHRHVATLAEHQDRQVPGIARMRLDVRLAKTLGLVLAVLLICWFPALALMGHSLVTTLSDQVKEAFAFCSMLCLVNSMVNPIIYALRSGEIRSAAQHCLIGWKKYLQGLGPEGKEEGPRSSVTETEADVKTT
Summary of the method: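 Membranes (40-60 µg protein) from mouse brain minus cerebellum (CB1) or spleen (CB2), incubated 1 h at 30 °C with 0.5 nM [3H]CP-55,940 in TME buffer (pH 7.4) with 5 mg/mL BSA. GF/C filtration, scintillation counting. IC50 by nonlinear fit, converted to Ki by Cheng-Prusoff; at least three membrane preparations.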

[2] = target: Cannabinoid receptor (Mus musculus) (UniProt P47746+P47936); assay: Selectivity for DBA/J2 mouse CB2 receptor over CB1 receptor; format: protein assay
Chain of Cannabinoid receptor (Mus musculus) (P47746 whole entry, looked up): as the sequence (P47746 whole entry) above
Chain of Cannabinoid receptor (Mus musculus) (P47936 whole entry, looked up): as the sequence (P47936 whole entry) above

[3] = target: Cannabinoid receptor 1 (Mus musculus) (UniProt P47746); assay: (§1) Activity at CB1 receptor assessed as stimulation of [35S]GTP-gamma-S binding in DBA/J2 mouse brain; format: functional; details: filed as agonist
Chain of Cannabinoid receptor 1 (Mus musculus) (P47746 whole entry): as the sequence (P47746 whole entry) above

Cannabinoid receptor 1 [4] = target: T1, Cannabinoid receptor 1; assay: as §1; format: functional
[5] = target: Cannabinoid receptor 1 (Mus musculus) (UniProt P47746); assay: Activity at CB1 receptor assessed as stimulation of [35S]GTP-gamma-S binding in DBA/J2 mouse brain relative to control; format: functional
Summary of the method: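 Mouse brain (minus cerebellum) P2 membranes, 5-10 µg protein, incubated 60 min at 30 °C in 50 mM Tris-HCl, 3 mM MgCl2, 0.2 mM EGTA, 100 mM NaCl, pH 7.4, 0.1% BSA, with 0.05 nM [35S]GTPγS, 30 µM GDP, compound 1-5000 nM. Filtration, scintillation counting. Nonspecific binding with 10 µM GTPγS. Stimulation as % above basal. EC50/Emax by nonlinear regression; at least four experiments in duplicate.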

[6] = target: Cannabinoid receptor 2 (Homo sapiens) (UniProt P34972); assay: Activity at CB2 receptor assessed as reduction in CD203c expression in activated human basophil; format: functional
Chain of Cannabinoid receptor 2 (Homo sapiens) (P34972 whole entry): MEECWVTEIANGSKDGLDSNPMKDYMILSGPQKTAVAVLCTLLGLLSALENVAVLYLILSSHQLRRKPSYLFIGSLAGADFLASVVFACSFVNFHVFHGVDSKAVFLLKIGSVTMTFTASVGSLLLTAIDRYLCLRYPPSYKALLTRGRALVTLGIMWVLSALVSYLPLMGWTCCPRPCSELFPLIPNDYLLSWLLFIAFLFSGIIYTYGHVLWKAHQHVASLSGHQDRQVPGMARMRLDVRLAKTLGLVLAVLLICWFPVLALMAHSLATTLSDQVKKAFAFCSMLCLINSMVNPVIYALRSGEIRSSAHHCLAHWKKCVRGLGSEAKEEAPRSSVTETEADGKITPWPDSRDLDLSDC
Summary of the method: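 Human basophil-rich leukocytes from donor blood buffy coats via Ficoll-Paque. Cells pretreated with compound 1 nM to 1 µM for 30 min at 37 °C, then stimulated with anti-IgE 1 µg/mL for 30 min at 37 °C. CD203c (PE) read by flow cytometry on IgE-FITC-gated basophils. Antagonist check: SR 144528 or AM251 100 nM preincubated 30 min. Six experiments in triplicate.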

Compound: CC1CCC(NC(=O)c2cn(CCN3CCOCC3)c3nc(Cl)ccc3c2=O)CC1 (stereo not given)
- Ki (Cannabinoid receptor 1 [1]): > 1000 nM
- Ki (Cannabinoid receptor 2): 40.5 nM
- Ratio Ki [2]: > 25

Compound: O=C(NC1CCCCC1)c1cn(Cc2ccc(F)cc2)c2nc(Cl)ccc2c1=O
- Ki (Cannabinoid receptor 1 [1]): 495 nM
- Ki (Cannabinoid receptor 2): 21.4 nM
- Ratio Ki [2]: 23

Compound: Cc1ccc2c(=O)c(C(=O)NC3CCCCC3)cn(Cc3ccccc3)c2n1
- Ki (Cannabinoid receptor 1 [1]): 127 nM
- Ki (Cannabinoid receptor 2): 10 nM
- Ratio Ki [2]: 13

Compound: Cc1ccc2c(=O)c(C(=O)NC3CCC(C)CC3)cn(Cc3ccccc3F)c2n1 (stereo not given)
- Ki (Cannabinoid receptor 1 [1]): 37.5 nM
- Ki (Cannabinoid receptor 2): 8.4 nM
- Ratio Ki [2]: 4
- Activity [3]: Agonist
- EC50 (Cannabinoid receptor 1 [4]): 138 nM
- Emax [5]: 161%

Compound: CCCCC/C=C\C/C=C\C/C=C\C/C=C\CCCC(=O)NCCCl
- Ki (Cannabinoid receptor 1 [1]): 3.9 nM
- Ki (Cannabinoid receptor 2): 121 nM
- Ratio Ki [2]: 0.03

Compound: Cc1c(C(=O)c2cccc3ccccc23)c2cccc3c2n1[C@H](CN1CCOCC1)CO3
- Emax [5]: 187%

Compound: O=C(NC1CCCCC1)c1cn(Cc2ccccc2)c2ncccc2c1=O
- Ki (Cannabinoid receptor 1 [1]): > 1000 nM
- Ki (Cannabinoid receptor 2): 48.6 nM
- Ratio Ki [2]: > 21

Compound: Cc1ccc2c(n1)N(Cc1ccccc1F)CC(C(=O)NC1CCCCC1)C2O (stereo not given)
- Ki (Cannabinoid receptor 1 [1]): > 1000 nM
- Ki (Cannabinoid receptor 2): > 1000 nM

Compound: Cc1ccc2c(n1)N(Cc1ccccc1)CC(C(=O)NC1CCCCC1)C2O (stereo not given)
- Ki (Cannabinoid receptor 1 [1]): > 1000 nM
- Ki (Cannabinoid receptor 2): > 1000 nM

Compound: Cc1ccc2c(=O)c(C(=O)NC3CCCCCC3)cn(Cc3ccc(F)cc3)c2n1
- Ki (Cannabinoid receptor 1 [1]): 4.3 nM
- Ki (Cannabinoid receptor 2): 1 nM
- Ratio Ki [2]: 4.3

Compound: Cc1ccc2c(=O)c(C(=O)NC3CCCC3)cn(CCN3CCOCC3)c2n1
- Ki (Cannabinoid receptor 1 [1]): > 1000 nM
- Ki (Cannabinoid receptor 2): 50 nM
- Ratio Ki [2]: > 20
- Activity [6]: Active

Compound: Cc1ccc2c(=O)c(C(=O)NC3CCCCCC3)cn(Cc3ccccc3F)c2n1
- Ki (Cannabinoid receptor 1 [1]): 149 nM
- Ki (Cannabinoid receptor 2): 13.4 nM
- Ratio Ki [2]: 11

Compound: Cc1ccc2c(=O)c(C(=O)NC3CCCCCC3)cn(Cc3ccccc3)c2n1
- Ki (Cannabinoid receptor 1 [1]): 143 nM
- Ki (Cannabinoid receptor 2): 5.1 nM
- Ratio Ki [2]: 28

Compound: CCCC(C)(C)c1ccc2c(c1)OC(C)(C)[C@@H]1CC=C(C)C[C@@H]21
- Ki (Cannabinoid receptor 1 [1]): 458 nM
- Ki (Cannabinoid receptor 2): 65 nM
- Ratio Ki [2]: 7

Compound: O=C(NC1CCCCC1)c1cn(Cc2ccccc2)c2ccccc2c1=O
- Ki (Cannabinoid receptor 1 [1]): > 1000 nM
- Ki (Cannabinoid receptor 2): 4.8 nM
- Ratio Ki [2]: > 210
- Activity [6]: Active

Compound: COc1ccc(Cn2cc(C(=O)NC3CCCCC3)c(=O)c3ccc(C)nc32)cc1
- Ki (Cannabinoid receptor 1 [1]): > 1000 nM
- Ki (Cannabinoid receptor 2): 35.8 nM
- Ratio Ki [2]: > 28

Compound: Cc1ccc2c(=O)c(C(=O)NC3CCCCC3)cn(CCc3ccccc3)c2n1
- Ki (Cannabinoid receptor 1 [1]): > 1000 nM
- Ki (Cannabinoid receptor 2): 16.3 nM
- Ratio Ki [2]: > 62

Compound: Cc1ccc2c(n1)N(CCN1CCOCC1)CC(C(=O)NC1CCC(C)CC1)C2O (stereo not given)
- Ki (Cannabinoid receptor 1 [1]): > 1000 nM
- Ki (Cannabinoid receptor 2): > 1000 nM

Compound: Cc1ccc2c(=O)c(C(=O)NC3CCC(C)CC3)cn(Cc3ccc(F)cc3)c2n1 (stereo not given)
- Ki (Cannabinoid receptor 1 [1]): 8.7 nM
- Ki (Cannabinoid receptor 2): 1.4 nM
- Ratio Ki [2]: 6
- Activity [3]: Agonist
- EC50 (Cannabinoid receptor 1 [4]): 27 nM
- Emax [5]: 172%

Compound: O=C(NC1CCCCC1)c1cn(CCN2CCOCC2)c2ncccc2c1=O
- Ki (Cannabinoid receptor 1 [1]): > 1000 nM
- Ki (Cannabinoid receptor 2): 67.2 nM
- Ratio Ki [2]: > 15

Compound: O=C(NC1CCCCC1)c1cn(Cc2ccccc2F)c2nc(Cl)ccc2c1=O
- Ki (Cannabinoid receptor 2): 18.1 nM

Compound: Cc1ccc2c(=O)c(C(=O)NC3CCCCC3)cn(CCN3CCN(c4ccccc4)CC3)c2n1
- Ki (Cannabinoid receptor 1 [1]): > 1000 nM
- Ki (Cannabinoid receptor 2): > 1000 nM

Compound: O=C(NC1CCCCC1)c1cn(Cc2ccccc2)c2nc(Cl)ccc2c1=O
- Ki (Cannabinoid receptor 1 [1]): 464 nM
- Ki (Cannabinoid receptor 2): 24.6 nM
- Ratio Ki [2]: 19

Compound: O=C(NC1CCCCC1)c1cn(Cc2ccc(F)cc2)c2ncccc2c1=O
- Ki (Cannabinoid receptor 1 [1]): 384 nM
- Ki (Cannabinoid receptor 2): 13 nM
- Ratio Ki [2]: 29

Compound: O=C(NC1CCCCC1)c1cn(CCN2CCOCC2)c2cc(Cl)ccc2c1=O
- Ki (Cannabinoid receptor 1 [1]): > 1000 nM
- Ki (Cannabinoid receptor 2): 3.3 nM
- Ratio Ki [2]: > 303
